The source of these data is ChEMBL document CHEMBL1932946, “Design, synthesis and anticonvulsant evaluation of novel N-(4-substituted phenyl)-2-[4-(substituted) benzylidene]-hydrazinecarbothio amides” (Eur J Med Chem, 2012).

Each structure is given as a SMILES string.

Data set [1] has as its system Mus musculus. Description: Neurotoxicity in albino CF-1 mouse assessed as minimum motor impairment at 300 mg/kg, ip after 4 hrs by rotarod test. It is filed as toxicity, organism-based. On the set-up: dose 300 mg/kg, route intraperitoneal. The note with it: in vivo. In a few lines: (§1)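 Minimal motor impairment assessed in male CF-1 albino mice (18–25 g) at 0.5 and 4 h after i.p. doses of 30, 100 and 300 mg/kg, given in 0.5% methyl cellulose. Minimum dose toxic in half or more of mice recorded.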
A general note: In the rotarod test animals must keep their balance on a rotating rod.

A short description of data set [2]: Octanol-phosphate buffer partition coefficient, log P of the compound at 5 mg after 24 hrs by UV spectroscopic analysis. It is filed as physicochemical. The essentials:
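5 mg compound added to 10 mL octanol plus 10 mL phosphate buffer in a stoppered tube. Mixture shaken mechanically 24 h at room temperature, then left 6 h in a separating funnel to equilibrate.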

Data set [3] concerns Mus musculus. The experiment in a line: Neurotoxicity in albino CF-1 mouse assessed as minimum motor impairment at 300 mg/kg, ip after 0.5 hrs by rotarod test. It is filed as toxicity, organism-based. On the set-up: dose 300 mg/kg, route intraperitoneal. The note with it: in vivo. The essentials:
as §1

Consider `S=C(N/N=C/c1ccc(Oc2ccc3ccccc3c2)cc1)Nc1ccc(Cl)cc1`, for which the Activity entry in the data set on Mus musculus [1] and in the data set on Mus musculus [3] was “Non-toxic” throughout. Moreover, the lipophilicity (logP) at 24 h in data set [2] was determined as 6.96.
In the case of `S=C(N/N=C/c1ccc(Oc2ccc(Br)cc2)cc1)Nc1ccc(Cl)cc1`, the Activity entry in the data set on Mus musculus [1] and in the data set with Mus musculus [3] was “Non-toxic” in each case. In data set [2], this compound came in with a logP at 24 h of 6.37.
Turning to `S=C(N/N=C/c1ccc(Oc2ccc3ccccc3c2)cc1)Nc1ccc(Br)cc1`, the Activity entry with Mus musculus [1] and in the data set on Mus musculus [3] was “Non-toxic” throughout. For the same compound, the logP at 24 h in data set [2] was determined as 6.93.
Consider `S=C(N/N=C/c1ccc(Oc2ccc3c(c2)OCO3)cc1)Nc1ccc(Cl)cc1`, for which the Activity entry in the data set with Mus musculus [1] and in the data set with Mus musculus [3] was “Non-toxic” each time. The compound further registered a logP at 24 h in data set [2] of 5.54.
As for `S=C(N/N=C/c1ccc(Oc2ccc3c(c2)OCO3)cc1)Nc1ccccc1`, the Activity result in the data set with Mus musculus [1] and in the data set on Mus musculus [3] was “Non-toxic” in each case. The same compound yielded a logP at 24 h in data set [2] of 4.8.
Turning to `S=C(N/N=C/c1ccc(Oc2ccc(Cl)cc2)cc1)Nc1ccc(Cl)cc1`, the Activity result in the data set with Mus musculus [1] and with Mus musculus [3] was “Non-toxic” each time. The logP at 24 h in data set [2] is 6.2.
For `Cc1ccc(Oc2ccc(/C=N/NC(=S)Nc3ccc(Cl)cc3)cc2)cc1`, the Activity entry in the data set with Mus musculus [1] and in the data set with Mus musculus [3] was “Non-toxic” in each case. The compound also registered a lipophilicity (logP) at 24 h in data set [2] of 5.97.
Consider `S=C(N/N=C/c1ccc(Oc2ccc3c(c2)OCO3)cc1)Nc1ccc(Br)cc1`, for which the Activity result with Mus musculus [1] and with Mus musculus [3] was “Non-toxic” throughout. The compound also returned a logP at 24 h in data set [2] of 5.52.
As for `O=[N+]([O-])c1ccc(Oc2ccc(/C=N/NC(=S)Nc3ccc(Cl)cc3)cc2)cc1`, the Activity result in the data set on Mus musculus [1] and in the data set on Mus musculus [3] was “Non-toxic” each time. For the same compound, the log partition coefficient (logP) at 24 h in data set [2] was 5.52.
`S=C(N/N=C/c1ccc(Oc2ccc3ccccc3c2)cc1)Nc1ccccc1`: the Activity entry with Mus musculus [1] and with Mus musculus [3] was “Non-toxic” throughout. The compound also displayed a logP at 24 h in data set [2] of 6.07.
Take `S=C(N/N=C/c1ccc(Oc2ccc(Cl)cc2)cc1)Nc1ccccc1`: the Activity entry in the data set with Mus musculus [1] and in the data set with Mus musculus [3] was “Non-toxic” each time. In data set [2], this compound returned a logP at 24 h of 5.52.
Turning to `S=C(N/N=C/c1ccc(Oc2ccccc2)cc1)Nc1ccc(Cl)cc1`, the Activity result in the data set with Mus musculus [1] and with Mus musculus [3] was “Non-toxic” throughout. This compound displayed a logP at 24 h in data set [2] of 5.64.
With `S=C(N/N=C/c1ccc(Oc2ccccc2)cc1)Nc1ccccc1`, the Activity entry with Mus musculus [1] and with Mus musculus [3] was “Non-toxic” in each case. In data set [2], this compound had a logP at 24 h of 4.9.
As for `S=C(N/N=C/c1ccc(Oc2ccc(Cl)cc2)cc1)Nc1ccc(Br)cc1`, the Activity entry in the data set with Mus musculus [1] and with Mus musculus [3] was “Non-toxic” in each case. In data set [2], this compound had a logP at 24 h of 6.24.
With `O=[N+]([O-])c1ccc(Oc2ccc(/C=N/NC(=S)Nc3ccccc3)cc2)cc1`, the Activity result in the data set with Mus musculus [1] and in the data set with Mus musculus [3] was “Non-toxic” throughout. The compound further had a logP at 24 h in data set [2] of 4.95.
On to `Cc1ccc(Oc2ccc(/C=N/NC(=S)Nc3ccccc3)cc2)cc1`, for which the Activity entry with Mus musculus [1] and with Mus musculus [3] was “Non-toxic” throughout. The same compound came in with a lipophilicity (logP) at 24 h in data set [2] of 5.39.
In the case of `O=[N+]([O-])c1ccc(Oc2ccc(/C=N/NC(=S)Nc3ccc(Br)cc3)cc2)cc1`, the Activity result in the data set on Mus musculus [1] and in the data set on Mus musculus [3] was “Non-toxic” in each case. This compound also came in with a logP at 24 h in data set [2] of 5.68.
Take `Fc1ccc(NC(=S)N/N=C/c2ccc(Oc3ccc4c(c3)OCO4)cc2)cc1`: the Activity entry in the data set on Mus musculus [1] and in the data set on Mus musculus [3] was “Non-toxic” throughout. In addition, the logP at 24 h in data set [2] is 4.99.

A word on the logP: it is the decadic logarithm of the partition coefficient of the neutral form, usually between octanol and water.
